pKi: −log10 of the molar value.
Tests used:
Raji [1] = experiment: Tumor promoting activity in human Raji cells assessed as induction of EBV-early antigen activation at 1 uM after 48 hrs by FITC staining based indirect immunofluorescence assay; type: cell-based
Method in brief: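 Raji B-lymphoblastoid cells (5 × 10⁵/mL) held 48 h at 37 °C, 5% CO₂, in RPMI 1640 with 10% FBS. Medium contained 4 mM sodium n-butyrate and compound at 10, 100 or 1000 nM final, with 0.4% DMSO final. Smears stained by indirect immunofluorescence using NPC patient serum and FITC anti-human IgG. At least 500 cells counted; result given as % EA-positive.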

Mus musculus [2] = experiment: Tumor promoting activity in ICR mouse assessed as effect on DMBA-mediated skin carcinogenesis at 1.7 nmol administered 1 week after DMBA challenge twice weekly measured after 6 weeks by two-stage carcinogenesis test; type: organism-based; conditions: in vivo, 1008 h
Method in brief: (§1)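 Two-stage mouse skin model in ICR mice, 10 per group. Back skin initiated with a single 390 nmol dose of DMBA, then promoted with 1.7 nmol of test compound; TPA served as control. Scored as tumor-bearing mice (%), compared by Fisher's exact test, and papillomas per mouse, compared by Welch's t-test; p < 0.05.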

Mus musculus [3] = experiment: Tumor promoting activity in ICR mouse assessed as effect on DMBA-mediated skin carcinogenesis at 1.7 nmol administered 1 week after DMBA challenge twice weekly measured after 11 weeks by two-stage carcinogenesis test; type: organism-based; conditions: in vivo, 1848 h; method in brief: as §1
Mus musculus [4] = experiment: Tumor promoting activity in DMBA treated ICR mouse assessed as number of papillomas at 1.7 nmol administered 1 week after DMBA challenge twice weekly measured after 20 weeks by two-stage carcinogenesis test; type: organism-based; conditions: in vivo, 3360 h; method in brief: as §1
Raji [5] = experiment: Tumor promoting activity in human Raji cells assessed as induction of EBV-early antigen activation after 48 hrs by FITC staining based indirect immunofluorescence assay; type: cell-based
Method in brief: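 Raji cells (5 × 10⁵/mL) were grown in RPMI 1640 with 10% FBS at 37 °C and 5% CO₂, with 4 mM sodium n-butyrate as synergist. Compounds were tested at 10, 100 or 1000 nM final, with DMSO at 0.4% final, for 48 h. Cell smears were stained by indirect immunofluorescence using NPC patient serum and FITC anti-human IgG. At least 500 cells were counted and the percentage of EA-positive cells recorded.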

[6] = n-Octanol-water partition coefficient, log P of the compound by HPLC analysis; type: physicochemical
[7] = Growth inhibition of human HBC4 cells after 48 hrs by sulforhodamine B assay; type: functional; conditions: HBC4, 48 h
Method in brief: (§2)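 Cell line from a 39-line human cancer panel, grown in RPMI 1640 with 5% FBS and attached overnight. Exposed 48 h to drug at 10⁻⁸ to 10⁻⁴ M (tenfold steps). Sulforhodamine B read at 525 nm against control and time-0 wells. % growth = 100[(T − T₀)/(C − T₀)] from duplicate points; GI₅₀ is the level giving 50.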

MDA-MB-231 = experiment: Growth inhibition of human MDA-MB-231 cells after 48 hrs by sulforhodamine B assay; type: functional; conditions: MDA-MB-231, 48 h; method in brief: as §2
SNB-78 = experiment: Growth inhibition of human SNB-78 cells after 48 hrs by sulforhodamine B assay; type: functional; conditions: SNB-78, 48 h; method in brief: as §2
HCC 2998 = experiment: Growth inhibition of human HCC2998 cells after 48 hrs by sulforhodamine B assay; type: functional; conditions: HCC 2998, 48 h; method in brief: as §2
NCI-H460 = experiment: Growth inhibition of human NCI-H460 cells after 48 hrs by sulforhodamine B assay; type: functional; conditions: NCI-H460, 48 h; method in brief: as §2
A549 = experiment: Growth inhibition of human A549 cells after 48 hrs by sulforhodamine B assay; type: functional; conditions: A549, 48 h; method in brief: as §2
LOX IMVI = experiment: Growth inhibition of human LOXIMVI cells after 48 hrs by sulforhodamine B assay; type: functional; method in brief: as §2
St-4 = experiment: Growth inhibition of human St-4 cells after 48 hrs by sulforhodamine B assay; type: functional; conditions: St-4, 48 h; method in brief: as §2
Mus musculus [8] = experiment: Tumor promoting activity in ICR mouse assessed as effect on DMBA-mediated skin carcinogenesis at 8.5 nmol administered 1 week after DMBA challenge twice weekly measured after 20 weeks by two-stage carcinogenesis test; type: organism-based; conditions: in vivo, 3360 h
Method in brief: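 Two-stage skin carcinogenesis in ICR mice, with 10 mice per group. The back skin was initiated with a single 390 nmol DMBA dose, then treated with the test compound. The control group received DMBA plus 1.7 nmol TPA. Read-outs were percentage of tumor-bearing mice and papillomas per mouse, compared by Fisher's exact test and Welch's t-test (p < 0.05).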

[9] = biological target: Protein kinase C alpha type (Homo sapiens, UniProt P17252); experiment: Inhibition of [3H]PDBu binding to PKCalpha C1A domain
Method in brief: (§3)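 Displacement of [³H]PDBu (20 nM) from synthetic PKC C1 peptides (10−20 nM; about 3 nM properly folded) in 50 mM Tris-maleate, pH 7.4 at 4 °C. Buffer held 50 μg/mL phosphatidylserine and 3 mg/mL bovine γ-globulin, with inhibitor at various concentrations. IC₅₀ taken from 50% loss of specific binding by probit; Ki by the Sharkey–Blumberg method.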

[10] = biological target: Protein kinase C beta type (Homo sapiens, UniProt P05771); experiment: Inhibition of [3H]PDBu binding to PKCbeta C1A domain; method in brief: as §3
[11] = biological target: Protein kinase C gamma type (Homo sapiens, UniProt P05129); experiment: Inhibition of [3H]PDBu binding to PKCgamma C1A domain; method in brief: as §3
[12] = biological target: Protein kinase C delta type (Homo sapiens, UniProt Q05655); experiment: Inhibition of [3H]PDBu binding to PKCdelta C1B domain; method in brief: as §3
[13] = biological target: T1, Protein kinase C epsilon type (Homo sapiens, UniProt Q02156); experiment: Inhibition of [3H]PDBu binding to PKCepsilon C1B domain; method in brief: as §3
T1 sequence (Q02156 whole entry): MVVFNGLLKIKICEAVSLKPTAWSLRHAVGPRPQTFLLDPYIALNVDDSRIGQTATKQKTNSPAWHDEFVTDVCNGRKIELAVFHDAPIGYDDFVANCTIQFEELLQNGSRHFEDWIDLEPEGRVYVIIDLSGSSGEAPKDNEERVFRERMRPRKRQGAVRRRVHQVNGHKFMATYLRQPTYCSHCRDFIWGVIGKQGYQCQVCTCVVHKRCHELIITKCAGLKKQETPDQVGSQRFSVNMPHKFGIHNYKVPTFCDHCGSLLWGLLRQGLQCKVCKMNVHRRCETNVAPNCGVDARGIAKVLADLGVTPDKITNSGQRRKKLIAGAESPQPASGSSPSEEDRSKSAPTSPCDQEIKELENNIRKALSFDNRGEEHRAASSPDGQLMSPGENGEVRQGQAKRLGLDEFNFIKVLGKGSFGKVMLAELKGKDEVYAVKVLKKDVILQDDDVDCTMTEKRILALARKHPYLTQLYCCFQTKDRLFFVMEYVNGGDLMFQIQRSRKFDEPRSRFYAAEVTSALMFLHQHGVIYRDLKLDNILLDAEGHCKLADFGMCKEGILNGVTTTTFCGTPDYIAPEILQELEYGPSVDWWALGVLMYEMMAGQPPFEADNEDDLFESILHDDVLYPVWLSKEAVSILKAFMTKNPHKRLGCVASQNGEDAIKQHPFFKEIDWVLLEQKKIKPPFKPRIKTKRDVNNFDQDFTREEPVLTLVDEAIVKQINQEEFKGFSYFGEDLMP

[14] = biological target: Protein kinase C eta type (Homo sapiens, UniProt P24723); experiment: Inhibition of [3H]PDBu binding to PKCeta C1B domain; method in brief: as §3
[15] = biological target: Protein kinase C theta type (Homo sapiens, UniProt Q04759); experiment: Inhibition of [3H]PDBu binding to PKCtheta C1B domain; method in brief: as §3
Mus musculus [16] = experiment: Tumor promoting activity in ICR mouse assessed as effect on DMBA-mediated skin carcinogenesis at 1.7 nmol administered 1 week after DMBA challenge twice weekly measured by two-stage carcinogenesis test; type: organism-based; conditions: in vivo, 168 h; method in brief: as §1

Sequence of Protein kinase C eta type (P24723 whole entry, the tested form may be a part): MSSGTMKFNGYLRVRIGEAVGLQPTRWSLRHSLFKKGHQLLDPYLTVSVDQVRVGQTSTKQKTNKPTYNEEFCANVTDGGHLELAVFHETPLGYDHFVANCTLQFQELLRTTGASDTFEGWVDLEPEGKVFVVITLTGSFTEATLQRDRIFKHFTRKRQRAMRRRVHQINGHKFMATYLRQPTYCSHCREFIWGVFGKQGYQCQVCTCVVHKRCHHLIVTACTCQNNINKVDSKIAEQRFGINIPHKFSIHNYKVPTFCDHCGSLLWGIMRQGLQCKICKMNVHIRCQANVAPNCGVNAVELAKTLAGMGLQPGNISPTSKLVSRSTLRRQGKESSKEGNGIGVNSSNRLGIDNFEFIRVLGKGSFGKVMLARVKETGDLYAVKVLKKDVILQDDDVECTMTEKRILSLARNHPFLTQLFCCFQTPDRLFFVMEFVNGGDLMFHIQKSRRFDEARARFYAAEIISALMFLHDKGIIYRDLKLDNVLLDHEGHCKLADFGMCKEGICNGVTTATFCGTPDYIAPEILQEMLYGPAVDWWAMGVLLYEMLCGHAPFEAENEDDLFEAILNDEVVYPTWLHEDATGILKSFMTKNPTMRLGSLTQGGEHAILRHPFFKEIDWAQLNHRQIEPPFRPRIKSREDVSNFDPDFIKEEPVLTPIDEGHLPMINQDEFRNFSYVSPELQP
Sequence of Protein kinase C theta type (Q04759 whole entry, the tested form may be a part): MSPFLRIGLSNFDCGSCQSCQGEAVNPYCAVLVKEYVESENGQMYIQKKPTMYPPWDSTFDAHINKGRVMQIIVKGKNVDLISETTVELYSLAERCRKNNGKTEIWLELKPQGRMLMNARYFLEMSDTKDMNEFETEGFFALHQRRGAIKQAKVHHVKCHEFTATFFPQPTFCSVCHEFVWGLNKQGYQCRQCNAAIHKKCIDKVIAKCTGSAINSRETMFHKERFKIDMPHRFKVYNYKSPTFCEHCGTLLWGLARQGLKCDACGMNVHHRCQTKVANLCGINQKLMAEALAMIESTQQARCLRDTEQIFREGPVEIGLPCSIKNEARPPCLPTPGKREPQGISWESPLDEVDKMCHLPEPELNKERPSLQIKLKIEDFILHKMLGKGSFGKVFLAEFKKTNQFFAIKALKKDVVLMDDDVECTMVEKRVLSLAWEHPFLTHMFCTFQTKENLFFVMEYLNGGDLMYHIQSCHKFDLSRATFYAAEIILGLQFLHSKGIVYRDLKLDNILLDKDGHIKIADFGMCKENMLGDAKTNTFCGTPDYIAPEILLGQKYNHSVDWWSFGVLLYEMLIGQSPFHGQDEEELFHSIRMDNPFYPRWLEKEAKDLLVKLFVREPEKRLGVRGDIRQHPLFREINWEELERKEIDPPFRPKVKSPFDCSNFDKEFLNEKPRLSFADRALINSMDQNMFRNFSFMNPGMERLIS
Sequence of Protein kinase C beta type (P05771 whole entry, the tested form may be a part): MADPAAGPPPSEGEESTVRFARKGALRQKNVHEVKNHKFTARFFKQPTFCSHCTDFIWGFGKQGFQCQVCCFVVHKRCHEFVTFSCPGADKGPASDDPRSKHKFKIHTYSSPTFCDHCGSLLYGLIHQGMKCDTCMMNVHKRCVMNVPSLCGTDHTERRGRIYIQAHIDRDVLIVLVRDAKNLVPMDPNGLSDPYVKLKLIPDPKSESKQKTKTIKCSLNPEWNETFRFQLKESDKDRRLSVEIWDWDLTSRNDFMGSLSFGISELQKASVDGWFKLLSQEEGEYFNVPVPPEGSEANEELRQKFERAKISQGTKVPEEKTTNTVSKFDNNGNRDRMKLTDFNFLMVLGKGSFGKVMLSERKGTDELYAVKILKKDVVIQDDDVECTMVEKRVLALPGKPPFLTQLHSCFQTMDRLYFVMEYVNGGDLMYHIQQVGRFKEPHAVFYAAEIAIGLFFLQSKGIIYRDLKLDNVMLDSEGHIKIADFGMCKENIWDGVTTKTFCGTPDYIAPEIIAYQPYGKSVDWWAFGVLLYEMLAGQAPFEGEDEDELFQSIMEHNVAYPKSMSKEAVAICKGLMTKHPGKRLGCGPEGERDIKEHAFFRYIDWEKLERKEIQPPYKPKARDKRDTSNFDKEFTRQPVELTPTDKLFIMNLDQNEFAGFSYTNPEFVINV
Sequence of Protein kinase C delta type (Q05655 whole entry, the tested form may be a part): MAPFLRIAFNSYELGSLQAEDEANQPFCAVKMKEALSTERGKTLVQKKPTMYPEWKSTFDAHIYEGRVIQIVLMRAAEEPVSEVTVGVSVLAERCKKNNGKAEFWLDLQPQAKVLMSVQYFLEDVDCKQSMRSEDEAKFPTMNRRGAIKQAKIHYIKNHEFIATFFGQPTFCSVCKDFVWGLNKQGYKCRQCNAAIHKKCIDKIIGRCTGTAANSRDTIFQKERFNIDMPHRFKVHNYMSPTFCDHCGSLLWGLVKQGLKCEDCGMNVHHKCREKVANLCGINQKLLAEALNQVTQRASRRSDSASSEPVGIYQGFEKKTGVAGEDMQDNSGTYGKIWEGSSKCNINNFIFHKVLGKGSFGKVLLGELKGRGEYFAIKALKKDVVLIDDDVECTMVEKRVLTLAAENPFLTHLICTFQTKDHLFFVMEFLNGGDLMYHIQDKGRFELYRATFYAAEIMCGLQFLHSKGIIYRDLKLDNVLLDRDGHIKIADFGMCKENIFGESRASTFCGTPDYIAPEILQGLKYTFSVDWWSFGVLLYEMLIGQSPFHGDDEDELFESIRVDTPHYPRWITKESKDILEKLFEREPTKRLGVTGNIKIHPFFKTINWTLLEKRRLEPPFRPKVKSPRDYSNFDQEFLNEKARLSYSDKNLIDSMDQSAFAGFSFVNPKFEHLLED

## CCCCCCCCCCCCCC(=O)O[C@@H]1[C@@H](C)[C@@]2(O)[C@@H](C=C(CO)C[C@]3(O)C(=O)C(C)=C[C@@H]23)[C@@H]2C(C)(C)[C@]12OC(C)=O [PHORBOL MYRISTATE ACETATE]
Raji [1]
  Activity: Toxic
Mus musculus [2]
  Activity: Toxic
Mus musculus [3]
  Activity: 100%
Mus musculus [4]
  Activity: Toxic

## CC1(C)CC[C@@H]2CC(=O)O[C@@H](CO)CC(=O)O[C@@H]3C[C@@H](CCCCc4cccc(O)c4)O[C@@]1(C3)O2
Raji [5]
  Activity: Toxic
[6]
  logP: 3.3

## C[C@H]1[C@@H]2C[C@@]3(O[C@H](CCC3(C)C)CC(=O)O[C@@H](CO)CC(=O)O2)O[C@@H]1CCCCc1cccc(O)c1
[7]
  GI50: 33.1 nM
MDA-MB-231
  GI50: 126 nM
SNB-78
  GI50: 891 nM
HCC 2998
  GI50: 339 nM
NCI-H460
  GI50: 85.1 nM
A549
  GI50: 977 nM
LOX IMVI
  GI50: 617 nM
St-4
  GI50: 575 nM
Raji [1]
  Activity: < 10%
Mus musculus [8]
  Activity: Non-toxic
[9]
  pKi: 8.33
[10]
  pKi: 7.92
[11]
  pKi: 8.26
[12]
  pKi: 9.34
[13]
  pKi: 8.70
[14]
  pKi: 9.35
[15]
  pKi: 9.27
[6]
  logP: 3.6

## C[C@@H]1CC(C)(C)[C@@]23C[C@@H](C[C@@H](CCCCc4cccc(O)c4)O2)OC(=O)C[C@H](CO)OC(=O)C[C@@H]1O3
[7]
  GI50: 275 nM
MDA-MB-231
  GI50: 1550 nM
SNB-78
  GI50: 17400 nM
HCC 2998
  GI50: 4070 nM
NCI-H460
  GI50: 1260 nM
A549
  GI50: 7410 nM
LOX IMVI
  GI50: 4170 nM
St-4
  GI50: 6030 nM
Raji [1]
  Activity: < 10%
[9]
  pKi: 7.82
[10]
  pKi: 7.82
[11]
  pKi: 7.92
[12]
  pKi: 8.48
[13]
  pKi: 7.77
[14]
  pKi: 8.23
[15]
  pKi: 8.54
[6]
  logP: 3.7

## CO[C@@H](CC[C@H](C)[C@H]1O[C@@]23C[C@H](OC(=O)C[C@H]([C@@H](C)O)OC(=O)C[C@](O)(O2)[C@H](C)CC3(C)C)[C@@H]1C)c1cccc(O)c1 [DEBROMOAPLYSIATOXIN]
[7]
  GI50: 339 nM
MDA-MB-231
  GI50: 933 nM
SNB-78
  GI50: 15800 nM
HCC 2998
  GI50: 813 nM
NCI-H460
  GI50: 347 nM
A549
  GI50: 1150 nM
LOX IMVI
  GI50: 2040 nM
St-4
  GI50: 363 nM
Raji [1]
  Activity: Toxic
[9]
  pKi: 9.59
[10]
  pKi: 9.77
[11]
  pKi: 9.42
[12]
  pKi: 9.70
[13]
  pKi: 9.20
[14]
  pKi: 9.96
[15]
  pKi: 9.96
[6]
  logP: 4.4
Mus musculus [16]
  Activity: Toxic

Reference: ChEMBL document CHEMBL2146455, “Structure-activity studies on the spiroketal moiety of a simplified analogue of debromoaplysiatoxin with antiproliferative activity” (J Med Chem, 2012)
